Source: ChEMBL document CHEMBL1128174, “Enhanced D1 affinity in a series of piperazine ring substituted 1-piperazino-3-arylindans with potential atypical antipsychotic activity” (J Med Chem, 1995)

Experiments:
[1] = molecular target: T1, Adrenergic receptor alpha-1 (Rattus norvegicus, UniProt P15823+P23944+P43140); experiment: Binding affinity against Alpha-1 adrenergic receptor, activity is expressed as IC50 values; assay type: protein assay
T1 sequence (P15823 whole entry): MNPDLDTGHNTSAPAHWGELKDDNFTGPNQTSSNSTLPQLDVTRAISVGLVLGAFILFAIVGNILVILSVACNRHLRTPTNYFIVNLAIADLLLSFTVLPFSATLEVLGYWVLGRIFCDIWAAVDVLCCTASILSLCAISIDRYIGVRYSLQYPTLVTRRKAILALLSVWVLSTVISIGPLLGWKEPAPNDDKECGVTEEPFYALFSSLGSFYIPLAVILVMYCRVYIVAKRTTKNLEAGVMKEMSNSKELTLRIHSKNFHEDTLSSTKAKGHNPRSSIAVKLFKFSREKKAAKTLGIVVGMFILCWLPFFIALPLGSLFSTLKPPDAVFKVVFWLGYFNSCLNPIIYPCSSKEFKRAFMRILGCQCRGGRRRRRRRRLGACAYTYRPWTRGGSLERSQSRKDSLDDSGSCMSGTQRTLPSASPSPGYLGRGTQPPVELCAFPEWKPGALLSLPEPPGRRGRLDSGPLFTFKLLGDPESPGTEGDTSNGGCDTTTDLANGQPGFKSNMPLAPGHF
T1 sequence (P23944 whole entry): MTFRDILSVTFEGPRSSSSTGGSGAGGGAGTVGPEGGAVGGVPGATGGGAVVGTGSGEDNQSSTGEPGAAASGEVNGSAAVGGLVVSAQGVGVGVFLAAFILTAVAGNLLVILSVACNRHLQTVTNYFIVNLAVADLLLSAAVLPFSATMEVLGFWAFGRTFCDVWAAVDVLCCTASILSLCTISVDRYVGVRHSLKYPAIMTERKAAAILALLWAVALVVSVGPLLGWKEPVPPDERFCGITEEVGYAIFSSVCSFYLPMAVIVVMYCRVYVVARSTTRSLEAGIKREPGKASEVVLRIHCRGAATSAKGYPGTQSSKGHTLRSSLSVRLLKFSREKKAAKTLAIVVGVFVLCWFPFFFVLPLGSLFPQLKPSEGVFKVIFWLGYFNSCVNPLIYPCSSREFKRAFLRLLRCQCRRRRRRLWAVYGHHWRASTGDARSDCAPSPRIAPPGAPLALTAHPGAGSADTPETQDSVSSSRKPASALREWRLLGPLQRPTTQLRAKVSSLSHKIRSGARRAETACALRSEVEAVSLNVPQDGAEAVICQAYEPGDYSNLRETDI
T1 sequence (P43140 whole entry): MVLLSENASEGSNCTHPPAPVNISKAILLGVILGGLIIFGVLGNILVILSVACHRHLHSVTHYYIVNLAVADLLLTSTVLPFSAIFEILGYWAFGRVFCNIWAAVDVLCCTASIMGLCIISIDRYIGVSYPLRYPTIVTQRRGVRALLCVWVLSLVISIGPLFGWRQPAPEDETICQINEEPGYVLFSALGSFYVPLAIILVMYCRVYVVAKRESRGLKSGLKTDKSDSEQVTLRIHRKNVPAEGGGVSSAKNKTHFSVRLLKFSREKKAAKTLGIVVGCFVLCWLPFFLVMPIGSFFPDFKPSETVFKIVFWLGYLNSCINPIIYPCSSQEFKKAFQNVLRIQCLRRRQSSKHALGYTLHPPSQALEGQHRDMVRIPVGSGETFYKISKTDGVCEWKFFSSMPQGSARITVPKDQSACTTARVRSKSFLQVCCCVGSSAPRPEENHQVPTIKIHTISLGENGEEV

[2] = species: Rattus norvegicus; experiment: Cataleptogenic effect in rats; assay type: functional
How it was run: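 Rats scored on a vertical wire grid hourly 1–6 h after dosing; catalepsy counted when immobility lasted at least 15 s.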

[3] = species: Mus musculus; experiment: Antagonism of methyl phenidate-induced gnawing behavior in mice; assay type: functional
How it was run: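 Test compound given ip (or sc) 2 h before methyl phenidate (60 mg/kg); mice housed in pairs on corrugated cardboard in gnawing cages, 5–9 pairs per dose.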

[4] = species: Rattus norvegicus; experiment: In vitro inhibition of [3H]dopamine uptake in rat corpus striatum homogenates.; assay type: functional
[5] = molecular target: 5-hydroxytryptamine receptor 2A (Rattus norvegicus, UniProt P14842); experiment: Binding affinity for 5-hydroxytryptamine 2A receptor, activity is expressed as IC50 values.
[6] = species: Rattus norvegicus; experiment: In vitro inhibition of [3H]NE uptake in rat occipital lobe (plus temporal cortex) homogenates.; assay type: functional
[7] = species: Rattus norvegicus; experiment: In vitro inhibition of [3H]5-HT uptake in rat brain (minus pons, medulla oblongata and cerebellum) homogenates.; assay type: functional
[8] = molecular target: T2, D(1A) dopamine receptor (Rattus norvegicus, UniProt P18901); experiment: Binding affinity for dopamine receptor D1, activity is expressed as IC50 values.
[9] = molecular target: D(2) dopamine receptor (Rattus norvegicus, UniProt P61169); experiment: Binding affinity against dopamine receptor D2
[10] = molecular target: T2, D(1A) dopamine receptor; experiment: The compound was tested for the binding affinity against Dopamine receptor D1 activity is expressed as IC50 values.
How it was run: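 [3H]SCH 23390 displaced from rat striatal membrane preparations; IC50 read from log-concentration–effect curves, two complete curves of five test concentrations run in triplicate over three decades.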

[11] = Rattus norvegicus, read-out: ED50

Sequence of D(2) dopamine receptor (P61169 whole entry): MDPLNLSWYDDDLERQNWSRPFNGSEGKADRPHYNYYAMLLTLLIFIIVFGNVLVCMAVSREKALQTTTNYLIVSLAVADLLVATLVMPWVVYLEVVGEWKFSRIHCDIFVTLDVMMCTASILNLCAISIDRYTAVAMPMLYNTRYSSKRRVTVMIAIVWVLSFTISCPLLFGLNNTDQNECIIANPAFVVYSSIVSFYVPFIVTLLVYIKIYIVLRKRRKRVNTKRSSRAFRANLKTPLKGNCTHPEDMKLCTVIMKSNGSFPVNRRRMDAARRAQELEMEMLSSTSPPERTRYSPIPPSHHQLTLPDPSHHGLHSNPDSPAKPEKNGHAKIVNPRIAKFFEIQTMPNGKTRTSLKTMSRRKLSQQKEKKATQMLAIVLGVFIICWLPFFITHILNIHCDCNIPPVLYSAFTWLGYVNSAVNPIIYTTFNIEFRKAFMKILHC
Sequence of 5-hydroxytryptamine receptor 2A (P14842 whole entry): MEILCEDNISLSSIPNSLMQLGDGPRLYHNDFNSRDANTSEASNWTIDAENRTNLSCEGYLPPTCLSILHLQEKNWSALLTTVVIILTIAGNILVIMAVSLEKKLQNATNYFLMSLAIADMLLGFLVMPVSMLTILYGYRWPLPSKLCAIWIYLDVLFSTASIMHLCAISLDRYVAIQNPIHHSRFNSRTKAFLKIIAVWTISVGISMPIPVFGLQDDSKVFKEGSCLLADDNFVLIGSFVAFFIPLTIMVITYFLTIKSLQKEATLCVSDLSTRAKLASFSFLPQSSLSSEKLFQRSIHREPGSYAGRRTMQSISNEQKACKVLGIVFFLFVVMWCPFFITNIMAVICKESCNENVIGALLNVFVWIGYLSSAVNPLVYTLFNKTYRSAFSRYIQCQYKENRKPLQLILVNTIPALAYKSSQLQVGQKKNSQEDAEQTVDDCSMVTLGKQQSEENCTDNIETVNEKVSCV
T2 sequence (P18901 whole entry): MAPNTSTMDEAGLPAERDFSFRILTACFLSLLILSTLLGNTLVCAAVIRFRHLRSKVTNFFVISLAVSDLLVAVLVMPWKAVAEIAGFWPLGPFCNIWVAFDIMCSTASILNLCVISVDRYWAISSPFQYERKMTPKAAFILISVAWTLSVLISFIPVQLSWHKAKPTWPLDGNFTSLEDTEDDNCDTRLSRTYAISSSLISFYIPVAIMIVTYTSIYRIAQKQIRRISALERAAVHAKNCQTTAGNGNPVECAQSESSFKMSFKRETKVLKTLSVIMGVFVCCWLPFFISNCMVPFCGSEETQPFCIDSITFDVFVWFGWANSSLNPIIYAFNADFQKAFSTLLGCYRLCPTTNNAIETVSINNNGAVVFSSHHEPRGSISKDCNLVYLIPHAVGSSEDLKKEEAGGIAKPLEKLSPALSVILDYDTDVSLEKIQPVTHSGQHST

Structure (SMILES) | IC50 [1] | ED50 [2, 11] | ED50 [3] | IC50 [4] | IC50 [5] | IC50 [6] | ED50 [2] | IC50 [7] | IC50 [8] | IC50 [9] | IC50 [10] | ED50 ([3]; Mus musculus, read-out: ED50)
CN1CCN(C2CC(c3ccccc3)c3ccc(Cl)cc32)CC1(C)C (stereo in doubt; 38) | 23 nM | > 76 µmol/kg | 24 µM/kg | – | – | – | – | – | – | – | – | –
CC1(C)CN(C2CC(c3ccc(F)cc3)c3ccc(Cl)cc32)CCN1 (stereo in doubt; (-)-41) | 12 nM | – | 5.6 µM/kg | 400 nM | 3.7 nM | 2200 nM | >84 µM/kg | 1800 nM | 1.1 nM | 9 nM | – | –
CN1CCN(C2CC(c3ccc(F)cc3)c3ccc(F)cc32)CC1(C)C (stereo in doubt; (-)-40) | 4.7 nM | 42 µmol/kg | 1 µM/kg | 4000 nM | 1.9 nM | > 10000 nM | – | 12000 nM | 0.71 nM | 6.8 nM | – | –
OCCN1CCN(C2CC(c3ccc(F)cc3)c3cc(Cl)ccc32)CC1 (configuration not stated) | – | – | – | – | – | – | – | – | – | – | 1800 nM | –
CN1CCN(C2CC(c3ccc(F)cc3)c3ccc(F)cc32)CC1(C)C (stereo in doubt; 40) | 12 nM | – | 2.1 µM/kg | – | – | – | >68 µM/kg | – | – | – | – | –
CN1CCN(C2CC(c3ccccc3)c3ccccc32)CC1 (configuration not stated) | – | – | – | – | – | – | – | – | – | 690 nM | 480 nM | –
CC1(C)CN(C2CC(c3ccc(F)cc3)c3ccc(Cl)cc32)CCN1 (stereo in doubt; 41) | 39 nM | > 48 µmol/kg | – | – | – | – | – | – | – | – | – | 6.7 µmol/kg
CN1CCN(C2CC(c3ccc(F)cc3)c3ccccc32)CC1(C)C (stereo in doubt; (-)-39) | 4.4 nM | – | 7.2 µM/kg | 5200 nM | 2.9 nM | 17000 nM | >44 µM/kg | 10000 nM | 2.5 nM | 12 nM | – | –
CN1CCN(C2CC(c3ccccc3)c3ccc(Cl)cc32)CC1(C)C (single isomer, unassigned; (-)) | 10 nM | – | 8.8 µM/kg | 390 nM | 4.4 nM | 1700 nM | >85 µM/kg | 4000 nM | 1.1 nM | 9.5 nM | – | –
OCCN1CCN(C2CC(c3ccc(F)cc3)c3ccc(Cl)cc32)CC1 (configuration not stated) | – | – | – | – | – | – | – | – | – | – | 8.3 nM | –
OCCN1CCN(C2CC(c3ccc(F)cc3)c3c(Cl)cccc32)CC1 (configuration not stated) | – | – | – | – | – | – | – | – | – | – | 2000 nM | –
CC1(C)CN(C2CC(c3ccsc3)c3ccc(Cl)cc32)CCN1 (single isomer, unassigned; (-)) | 25 nM | > 49 µmol/kg | – | 2700 nM | 1.9 nM | 4000 nM | – | 4500 nM | 0.84 nM | 7.1 nM | – | 11 µmol/kg
CN1CCN(C2CC(c3ccc(F)cc3)c3cc(Cl)ccc32)CC1(C)C (configuration not stated) | 94 nM | – | – | – | – | – | – | – | – | – | – | > 110 µmol/kg
CN1CCN(C2CC(c3ccc(F)cc3)c3cccc(F)c32)CC1(C)C (configuration not stated) | 15 nM | > 90 µmol/kg | – | – | – | – | – | – | – | – | – | 6.9 µmol/kg
CN1CCN(C2CC(c3ccsc3)c3ccc(Cl)cc32)CC1(C)C (configuration not stated) | 14 nM | 44 µmol/kg | – | – | – | – | – | – | – | – | – | 1.3 µmol/kg
